RGS4 act – potentiators or activators of RGS4 | B-score at 10 µM | hit rate 0.92% among 310,000 | HEK293 M3R/inducible RGS4, carbachol calcium flux Fluo4; stronger effect = lower value | AID 463111;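 active means B-score of the integrated calcium signal more than 4 SD below the library mean, with starting fluorescence not abnormally high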;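 further: negative B-score means reduced calcium response which marks RGS4 activation or potentiation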
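Material: M3R-expressing HEK293 line, RGS4 induced by doxycycline | Schedule: Overnight RGS4 induction, 30 min dye load 37 °C, 20 min compound RT | Measured by: Fluo4 fluorescence kinetic imaging of calcium | Read-out: Integrated calcium ratio converted to B score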
MrgX1 antagonist – antagonists of human MrgX1 receptor. Q96LB2. MRGX1-HEK293 calcium flux, Fluo-4, BAM8-22 antagonism; stronger effect = lower value. B-score at 10 µM. hit rate 1.3% among 310,000. AID 588676;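 active means calcium-response B-score plate-corrected more than 3 library SD below zero, starting fluorescence within 5 deviations, no agonist response on first addition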;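 further: peak minus trough fluorescence over baseline after final BAM8-22 challenge near maximal dose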
Target sequence (Q96LB2 whole entry, looked up): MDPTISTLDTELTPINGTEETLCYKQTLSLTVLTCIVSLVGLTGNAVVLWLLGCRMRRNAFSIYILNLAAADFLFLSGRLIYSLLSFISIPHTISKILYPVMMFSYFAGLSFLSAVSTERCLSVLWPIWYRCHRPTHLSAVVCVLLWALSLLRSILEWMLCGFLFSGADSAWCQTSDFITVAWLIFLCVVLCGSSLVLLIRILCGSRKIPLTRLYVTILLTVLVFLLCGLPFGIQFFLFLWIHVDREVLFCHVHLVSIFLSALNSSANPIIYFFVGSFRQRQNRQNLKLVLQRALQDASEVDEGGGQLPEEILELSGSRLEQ
MrgX1 PAM – allosterically activates human MrgX1 receptor signaling. Q96LB2. MrgX1-HEK293, Fluo-4 calcium flux, FDSS; stronger effect = higher value. B-score at 10 µM. hit rate 0.63% among 310,000. AID 588675;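 active means plate-corrected calcium response at least 3 library SD above typical, normal starting fluorescence, not activating the receptor alone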;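 further: compound read alongside a low EC10 to EC30 dose of BAM8-22 agonist; peak minus trough fluorescence over baseline measured at the second addition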
MrgX1 agonist – agonists of human MrgX1 receptor; Q96LB2; B-score at 10 µM; hit rate 0.44% among 310,000; AID 588627; MrgX1-HEK293 cells, Fluo-4 calcium fluorescence, agonist mode; stronger effect = higher value;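 active means calcium response B-score plate-corrected fluorescence ratio at least 3 library SD, with starting fluorescence B-score inside 5 SD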
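Assay system: stable human MrgX1 HEK293 cell line. Quantity: 15,000 cells per well. Schedule: cells plated overnight, dye loaded 0.5 h 37 °C, 0.5 h room temperature. Detection: Fluo-4 NW calcium-flux fluorescence, kinetic read. Read-out basis: peak-minus-minimum fluorescence over baseline, converted to B scores. Control set: positive and negative control wells on each plate.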
RGS4 block – inhibitors of human RGS4; P49798; HEK293 M3R/RGS4 inducible, Fluo-4 calcium flux; stronger effect = higher value; triggered by carbachol at its EC20; B-score at 10 µM; hit rate 0.45% among 310,000; AID 463165;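 active means B-score, a plate-corrected calcium signal, over three deviations above library mean, with baseline fluorescence within five deviations of library mean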;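 further: RGS4 expression induced by doxycycline in cells with stable M3 receptor; B-score is computed from the integrated fluorescence ratio over baseline after carbachol; higher B-score means a larger calcium signal and so more RGS4 inhibition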
Target sequence (P49798 whole entry, looked up): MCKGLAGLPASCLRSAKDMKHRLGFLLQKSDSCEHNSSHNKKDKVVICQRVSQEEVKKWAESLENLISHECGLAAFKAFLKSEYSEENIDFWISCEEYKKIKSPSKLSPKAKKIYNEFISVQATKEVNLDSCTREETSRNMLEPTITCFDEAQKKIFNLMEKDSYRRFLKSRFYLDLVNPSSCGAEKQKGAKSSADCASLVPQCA
Of the large screens only hits and unclear results are named; the others gave an inactive call; ! = not confirmed by another sample. A selection: hits, their analogues and other compounds. The true share with any hit is near 3.5%.

OC[C@H]1O[C@@H](n2cnc3c(NC4CCCC4)nc(Cl)nc32)[C@H](O)[C@@H]1O	none (no result: RGS4 act, RGS4 block)
c1ccc(Cc2ccc(OCCCNC3CCCC3)cc2)cc1	RGS4 act -12
O=C(COc1ccccc1)NCC(c1ccco1)N1CCCCC1 (centres undefined)	none
Cc1cc(C(=O)O)ccc1-c1ccc(/C=C2\SC(=O)N(CC(=O)Nc3ccc4c(c3)OCO4)C2=O)o1	none
CC(C)OC(=O)c1cc2c(ccn2C)n1CC(=O)N(Cc1ccccc1)c1ccc(F)cc1	none
O=C1/C(=N/n2cnnc2)c2ccccc2N1Cc1ccccc1	MrgX1 agonist 44.6
O=C(NNC(=O)C1C2C=CC(C2)C1C(=O)O)c1cc(Cl)ccc1O (centres undefined)	none
COc1ccc(/C=C(/C(=O)c2ccc(Cl)cc2Cl)n2cncn2)cc1	MrgX1 agonist 34.9
Nc1cc(-c2ccccc2)nn1Cc1ccccc1	none
C=CCn1c(Sc2ncc([N+](=O)[O-])s2)n[nH]c1=O	RGS4 act -8, MrgX1 antagonist -9.2
CCCCCCCCCCCCOC1OC(CO)C(O)C(O)C1NC(C)=O (centres undefined)	none
CCCCCCN1C=CC(=C/C=C(\C#N)C(=O)OCC)C=C1	MrgX1 agonist 64
COc1ccccc1N1CCN(C(=O)C2CCC(CNS(=O)(=O)c3ccc(NC(C)=O)cc3)CC2)CC1 (centres undefined)	none
Cc1nc2scc(-c3ccccc3)c2c(=O)n1N=C1C=CC(=O)C=C1	RGS4 act -7.7 (no result: MrgX1 antagonist, MrgX1 PAM, MrgX1 agonist)
COc1ccc(C(=O)NCCCNC(=O)c2ccc(C)nc2)cc1	none
CCN(CC)S(=O)(=O)c1ccc(-c2nnc(SCC(=O)Nc3cc(OC)cc(OC)c3)o2)cc1	MrgX1 antagonist -4.61
Cn1c(=O)c(Nc2ccc(Cl)cc2)c2c3c(cccc31)C(=O)c1ccccc1-2	RGS4 act -7
Cc1ccc(CNC(=O)c2ccc(NS(=O)(=O)c3cccs3)cc2)cc1	none
COc1ccccc1-n1cc(CN2CCN(C3CCCCC3)C(CCO)C2)cn1 (centres undefined)	none
Cc1cc(C(=O)NNS(=O)(=O)c2ccc(C(C)(C)C)cc2)nn1C(C)(C)C	MrgX1 PAM 9.8
CO[C@H]1O[C@H](CBr)[C@@H](OC(=O)c2ccccc2)[C@H](O)[C@H]1O	none
COC(=O)c1ccc2c(c1)C(C)(C)C(/C=C/c1ccc(OC)c(OC)c1OC)=[N+]2C	MrgX1 antagonist -6.53
N#CC1=C(N)SC(N)=C(C#N)C1CCc1ccccc1	MrgX1 antagonist -5.1
COc1cccc(C(=O)Nc2cccc(-c3ccc(N4CCOCC4)nn3)c2)c1OC	RGS4 act -7.5
O=C(c1sc2cccc(Cl)c2c1Cl)N1CCN(CCc2ccccn2)CC1	none
Cc1nnc(NC(=O)c2ccc(C)c(S(=O)(=O)N3CCOCC3)c2)s1	none
CS(=O)(=O)N(CC(=O)Nc1ccc(S(=O)(=O)N2CCCC2)cc1)c1ccccc1F	none
O=C(N/N=C/c1cccc(F)c1)c1c(O)c2c([nH]c1=O)CCCC2	none
O=C(NCc1ccccc1)c1onc(CS(=O)(=O)c2ccc(Cl)cc2)c1C(=O)NCc1ccccc1	none
COc1ccc(/C=C(\CC(=O)O)c2nc3ccccc3s2)cc1O	none
O=C(CN(C(=O)CNC(=O)c1ccco1)c1ccccc1F)NC1CCCCC1	none
O=C(c1ccccc1[N+](=O)[O-])N1CC2C3C=CC(C3)C2C1 (centres undefined)	RGS4 act -7.14
CCN1CCN(Cc2c(O)ccc3c2O/C(=C\c2ccccc2)C3=O)CC1	RGS4 act -8.31
OCCNCCCCOc1ccc(OCc2ccccc2)cc1	none
COc1cccc(NC(=O)c2cc3cccc(OC)c3o/c2=N\O)c1	RGS4 block 6.13
COc1ccc(CCNC(=O)C(C)n2nc(C)c3c(C)n(-c4ccc(C)cc4)nc3c2=O)c(OC)c1 (centres undefined)	none
CCOc1ncccc1C(=O)Nc1ccc(F)c(Cl)c1	none
COc1ccc(CNc2ncnc3c2[nH]c2ccccc23)cc1	none
CC1=CC(=C(C#N)c2nc3ccccc3s2)C=C(C)N1Cc1ccco1	RGS4 act -7.6
CCCNC(=O)c1ccc(N2CCC3(CC2)CC(c2ccccc2)=NO3)c(NC(=O)Cc2ccc(F)cc2)c1	none
NC1=NC(c2ccccc2)N=C(Nc2ccccc2)N1 (centres undefined)	none
COC(=O)c1cc(C(=O)c2cc(Br)ccc2O)coc1=N	none
Cc1ccc(CCC(=O)Nc2ccc(Br)cc2)o1	none
Cc1ccc(C)c(N2CCN(C(=O)CCCN3C(=S)NC(C)(C)CC3C)CC2)c1 (centres undefined)	MrgX1 antagonist -4.6
CCCCCCCCNC(=O)/C(C#N)=C/c1ccccc1[N+](=O)[O-]	RGS4 act -7.9
COc1cc(/C=N/NC(=O)c2cc3c(ccc4ccccc43)o2)cc(OC)c1O	RGS4 act -7.3
COc1ccc(NC(=O)CN(C)C(=O)c2cccc3ccccc23)cc1	none
N#C/C(=C\c1ccccc1[N+](=O)[O-])C(=O)NC1CCCCC1	MrgX1 agonist 35
CC(C)CN(C)C(=O)CCc1nnc(Cc2ccc(-c3ccccc3)cc2)o1	none
COc1ccccc1Oc1ccc(S(=O)(=O)N2CCCCC2C)cc1 (centres undefined)	none
CCOC(=O)c1c(C)[nH]c(C(=O)C(C)OC(=O)c2oc3ccccc3c2COC)c1C (centres undefined)	none
O=C(NCCN1CCC(Cc2ccccc2)CC1)C1CCN(S(=O)(=O)N2CCC3(CC2)OCCO3)CC1	none
COc1cc(OC)c(OC)cc1/C=C/C(=O)c1ccc(NS(=O)(=O)c2ccc(C)cc2)cc1	MrgX1 antagonist -4.8
Cc1ccc(SCCC(=O)N/N=C/c2cccnc2)cc1	none
CCN(CC)C(=O)N1c2ccccc2Sc2ccccc21	none
CC(C)(C)NC(=O)[C@@H]1C[C@@H]2CCCC[C@@H]2CN1C[C@@H](O)[C@H](Cc1ccccc1)NC(=O)[C@H](CC(N)=O)NC(=O)c1ccc2ccccc2n1	MrgX1 antagonist -5.98!
COc1cc(N=c2ssnc2Cl)cc(OC)c1OC	MrgX1 agonist 32
CCC1Oc2ccccc2N(CC(=O)NCCCN2CCN(Cc3ccccc3)CC2)C1=O (centres undefined)	MrgX1 antagonist -5.32
COc1cccc(Oc2cc(NN3CCCCC3)c([N+](=O)[O-])cc2[N+](=O)[O-])c1OC	RGS4 act -9.1
OCCC1CN(Cc2ccon2)CCN1Cc1ccccc1 (centres undefined)	none
Cc1ccc(N2CCN(C(=O)c3ccccc3NC(=O)C3CC=CCC3C(=O)O)CC2)cc1 (centres undefined)	none
CC(C)Cn1c(-c2ccc(Br)o2)n[nH]c1=S	none
O=C(CCN1CCc2ccccc2C1)Nc1ccc(F)cc1	none
CC(C)(C)c1ccc(-n2ncc3c2CCCC3NC(=O)c2ccncc2)cc1 (centres undefined)	RGS4 act -8.9
O=C(O)c1cccc(-c2ccc(/C=c3/sc4nc5ccccc5n4c3=O)o2)c1	MrgX1 antagonist -12
CCn1ncc(/C=C/C(=O)NCc2cnn(C)c2C)c1C	none
CC1CCN(CC(=O)Nc2ccc(N3CCCCCC3)cc2)CC1	RGS4 act -7
